ERa coact inh: ER-alpha (human) coactivator binding inhibition | AID 629 | inhibition, % at 25.6 µM | TR-FRET ER-alpha LBD / SRC-1 peptide, estradiol-bound | P03372 | 86,000 compounds, 1.7% hits; in the data active means inhibition above about 50%;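 further: 0% = receptor plus peptide control and 100% = peptide only without receptor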
Target sequence (P03372 whole entry, looked up, the tested form may be a part): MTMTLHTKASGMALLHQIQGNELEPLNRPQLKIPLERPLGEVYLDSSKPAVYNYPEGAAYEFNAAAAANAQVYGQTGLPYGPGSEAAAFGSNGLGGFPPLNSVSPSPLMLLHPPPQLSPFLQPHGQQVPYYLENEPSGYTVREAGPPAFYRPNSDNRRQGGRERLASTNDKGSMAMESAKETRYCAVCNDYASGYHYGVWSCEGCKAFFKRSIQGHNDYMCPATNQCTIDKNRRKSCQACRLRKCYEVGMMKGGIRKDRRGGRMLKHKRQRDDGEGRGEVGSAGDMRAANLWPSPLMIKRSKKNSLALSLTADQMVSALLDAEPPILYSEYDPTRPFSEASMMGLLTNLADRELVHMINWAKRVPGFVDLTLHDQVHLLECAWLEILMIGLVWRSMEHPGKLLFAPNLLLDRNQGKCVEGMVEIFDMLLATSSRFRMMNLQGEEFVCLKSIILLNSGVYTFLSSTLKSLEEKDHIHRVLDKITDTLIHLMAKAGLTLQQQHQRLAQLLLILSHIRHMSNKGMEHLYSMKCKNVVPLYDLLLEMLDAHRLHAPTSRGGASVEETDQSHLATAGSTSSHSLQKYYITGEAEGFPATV
ERb coact inh: ER-beta (human) coactivator binding inhibition; TR-FRET ER-beta LBD / SRC1-Cy5 peptide binding; receptor agonist-loaded with 1 µM estradiol; 86,000 compounds, 1.3% hits; Q92731; inhibition, % at 25.6 µM;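 active means compounds whose percent inhibition of the receptor-coactivator binding signal exceeds about 50% in the single-dose screen, limit read from the data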;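 further: 0% = receptor plus peptide wells without compound and 100% = peptide-only wells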
HUVEC inhibit: inhibitors of human endothelial cell proliferation | HUVEC proliferation, CellTiter-Glo luminescence, 72 h; active compounds read low | viability, % at 10 µM (by protocol) | 86,000 compounds, 1.1% hits | AID 648;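 active means viability at or below 30%; inactive means viability above 30%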;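 further: 100% = median luminescence of DMSO-only cell control wells on each plate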
H69AR growth 86K: blocks growth of human H69AR lung tumor cells; viability, % at 10 µM; AID 598; H69AR lung tumor viability, ATP luminescence, 72 h; active compounds read low; 85,000 compounds, 6% hits;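 active means viability at or below 40%; inactive means viability above 40%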;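 further: multidrug resistant small cell line overexpressing MRP-1 efflux transporter; 100% = mean luminescence of untreated control wells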
ERa coact pot: enhances coactivator binding to human estrogen receptor alpha; P03372; TR-FRET ERalpha-LBD/SRC-Cy5 coactivator binding, 2 h; 100 = basal binding, no effect; coactivator binding (% of control), % at 25.6 µM; 86,000 compounds, 1.3% hits; in the data active means activity above about 200%;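 further: binding measured in presence of low estradiol as agonist stimulus; 0% = peptide alone without receptor and 100% = receptor with peptide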
Fibroblast inh: blocks proliferation of human lung fibroblasts | AID 719 | LL 47 human lung fibroblast viability, ATP luminescence; active compounds read low | viability, % at 10 µM | 85,000 compounds, 1.1% hits;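 active means viability at or below 50% in the single dose screen; inactive means viability above 50%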;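 further: compound exposure lasted 72 h before the ATP readout; 100% = median luminescence of untreated cell-only wells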
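Benchmarks: Cell-only wells, no compound | Test system: LL 47 human lung fibroblasts, passage 12 or lower | Input: 1,150 cells/well | Measured by: CellTiter-Glo luminescence measuring cellular ATP | Medium: IMEM, 15% FBS supplement | Schedule: Overnight attachment after seeding, then 72 h compound exposure at 37 °C | Doses: Compound addition at 0.1% DMSO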
Starred values were filed as active, the others as inactive; . = no result given; [ ] = another dose, or the depositor's remark. A selection: hits, their analogues and other compounds. The true share with any hit is near 9.2%.

SMILES | ERa coact inh | ERb coact inh | HUVEC inhibit | H69AR growth 86K | ERa coact pot | Fibroblast inh
CC1CCc2c(sc3nc(C4CC4)nc(SCC(=O)NCc4ccco4)c23)C1 (configuration not stated) | 2 | 2 | 93 | 71 | 103 | 104
Cc1cc(C)n2c(SCC(=O)NCc3ccco3)nnc2n1 | -4 | -10 | 100 | 102 | 113 | 88
O=C(Nc1ccccc1)Nc1ccc(S(=O)(=O)N2CCCCC2)cc1 | 4 | -5 | 48 | 13* | 116 | 93
Cc1cccc(C(=O)CC(=O)c2cc(Cl)ccc2O)c1 | 5 | 8 | 3.3* | 18* | 68 | 31*
CCOC(=O)c1c(C)oc2c1cc(O)c1ccccc12 | 11 | 5 | 91 | 62 | 113 | 101
Cc1ccc(-c2csc3nnc(SCc4csc(C)n4)n23)cc1 | 1 | 0 | 73 | 53 | 365*[fluorescence artefact?] | 89
COc1ccc(-c2coc3c(CN4CCCCC4)c(O)c(CN4CCCCC4)c(O)c3c2=O)cc1 | 67*[fluorescence artefact?] | 35 | 85 | 7.2* | 79 | 85
OCCN(CCO)c1ncnc2c1sc1nc(N3CCOCC3)c3c(c12)CCCC3 | 3 | 6 | 78 | 72 | 107 | 88
N#CC1=C(N)SC(N)=C(C#N)C1CCc1ccccc1 | -4 | 12 | 81 | 86 | 110 | 93
O=C(CNC(=O)c1ccc(Cl)cc1)NCCCn1ccnc1 | -17 | -28 | 98 | 85 | 109 | 93
COc1ccc(-c2nc3scc(-c4ccccc4)n3n2)cc1 | 4 | 10 | 67 | 31* | 118 | 74
Cn1c(=O)c(C(=O)Nc2ncccc2O)c(O)c2ccccc21 | 44 | 1 | 98 | 86 | 94 | 99
CCCOc1ccc(-c2nc(C#N)c(NCCCn3ccnc3)o2)cc1 | -17 | -19 | 28* | 50 | 110 | 90
COc1ccccc1C(=O)Nc1nnc(-c2ccco2)s1 | 12 | 14 | 85 | 69 | 242* | 96
CC(CN1CCOCC1)C(=O)c1ccccc1 (configuration not stated) | -5 | 0 | 95 | 111 | 96 | 107
CCOc1ccc2nc(NC(=O)c3ccoc3C)sc2c1 | 0 | -4 | 42 | 20* | 87 | 35*
CC(C(=O)NCc1ccco1)n1nc(-c2ccccc2)c2cc(Cl)ccc21 (configuration not stated) | -3 | -1 | 67 | 35* | 145 | 82
Cc1cc(Cl)cc(C)c1OCCCCN1CCOCC1 | 67* | 1 | 92 | 93 | 115 | 101
CCCn1c(=O)c(C(=O)Nc2nnc(C)s2)c(O)c2ccccc21 | 5 | 5 | 109 | 98 | 87 | 104
CC1CCC(NC(=O)c2cc3c(=O)n(C)c4ccccc4c3n2C)CC1 (configuration not stated) | 28 | 20 | 68 | 29* | 169 | 88
c1ccc(SCc2nc3ccccc3[nH]2)nc1 | -2 | 1 | 101 | 97 | 115 | 107
CN(C)c1ccc(C(=O)n2nnc3ccccc32)cc1 | 21 | 5 | 80 | 84 | 159 | 100
CCOc1ccc(N2C(=O)CN=C2Nc2ccccc2F)cc1 | -4 | -20 | 100 | 88 | 101 | 102
C/C=C/COC(=O)c1[nH]c2c(c1C)C(=O)CC(c1ccco1)C2 (configuration not stated) | 59* | 55* | 42 | 29* | 81 | 53
Cc1ccccc1CN1C(=O)C(O)(CC(=O)c2ccncc2)c2ccccc21 (configuration not stated) | -1 | 1 | 67 | 19* | 118 | 103
SMILES | ERa coact inh | ERb coact inh | HUVEC inhibit | H69AR growth 86K | ERa coact pot | Fibroblast inh
C=CCn1c(COc2ccc(Cl)cc2)nnc1SCC(=O)N1CC(=O)Nc2ccccc21 | -3 | -3 | 94 | 100 | 107 | 97
O=c1[nH]c(CSc2nc3ccccc3o2)nc2c1cnn2-c1ccccc1 | -31 | 14 | 77 | 18* | 112 | 104
CCOC(=O)C1=C(C)OC(N)=C(C#N)C1c1ccoc1 (configuration not stated) | 4 | 2 | 102 | 95 | 106 | 99
CCc1nc2sc3ccccc3c(=O)c2c(=O)n1Cc1ccco1 | 76*[fluorescence artefact?] | 68* | 89 | 71 | 57 | 96
CCOC(=O)c1c(-c2ccccc2)oc2ccc(O)c(CN3CCCC3)c12 | 12 | 0 | 3.5* | 5.3* | 75 | 59
O=C(OCC(=O)N1CCCC1)c1cncc(Br)c1 | -1 | 55* | 83 | 96 | 101 | 104
Cc1cc(C)c2nc(-c3ccccn3)cc(C(=O)NCc3ccco3)c2c1 | 66* | 63*[fluorescence artefact?] | 78 | 45 | 83 | 91
Cc1onc(-c2ccccc2)c1-c1nc2ccccc2c(=O)o1 | -3 | -5 | 68 | 57 | 95 | 89
Cc1ccccc1-n1nc(C(=O)c2cccs2)cc(-c2nc3ccccc3[nH]2)c1=N | -11 | 1 | 71 | 38* | 96 | 78
COc1ccccc1C(=O)Nc1ccc(S(=O)(=O)N2CCOCC2)cc1 | -10 | -3 | 110 | 82 | 112 | 103
COC(=O)c1ccccc1CCC(C)=O | 1 | -3 | 78 | 24* | 93 | 91
CCC(CC)C(=O)NCCc1ccc(S(N)(=O)=O)cc1 | -6 | 1 | 88 | 96 | 107 | 103
COCCCNC(=O)c1cccn2c(=O)c3cc4ccccc4cc3nc12 | -32 | -11 | 61 | 51 | 117 | 90
c1ccc(-c2nc(Sc3ncnc4c3cnn4-c3ccccc3)n[nH]2)cc1 | 12 | 12 | 92 | 27* | 80 | 104
CCCn1c(=O)c2ccccc2n2c(SCC(=O)Nc3cc(C)on3)nnc12 | 7 | 100*[fluorescence artefact?] | 91 | 82 | 93 | 110
C[C@H](NC(=O)Nc1ccc2c(c1)OCCO2)C(=O)O | -3 | -12 | 108 | 95 | 124 | 97
CCN(CC)C(=O)c1ccc(S(=O)(=O)N2CCC(c3nc4ccccc4s3)CC2)cc1 | -15 | -15 | 82 | 48 | 90 | 96
NC(=O)c1ccsc1NC(=O)COC(=O)C1CCCN1C(=O)c1cccs1 (configuration not stated) | 53*[fluorescence artefact?] | 68*[fluorescence artefact?] | 85 | 96 | 44 | 91
CCOc1ccc(OCCSc2nnnn2C2CCCCC2)cc1 | 22 | 18 | 89 | 92 | 92 | 111
O=c1c2ccccc2ncn1Cc1ccco1 | -2 | -1 | 89 | 79 | 114 | 95
Cn1c(=O)c2c(nc(Oc3ccc4c(c3)OCO4)n2Cc2ccc(Cl)cc2)n(C)c1=O | -9 | 7 | 12* | 12* | 135 | .
Cc1nn(CC(=O)Nc2ccc3c(c2)oc2ccccc23)c(=O)c2ccccc12 | 81*[fluorescence artefact?] | 51*[fluorescence artefact?] | 39 | 3.3* | 106 | 105
Cc1onc(-c2ccccc2)c1C(=O)n1cccn1 | -7 | -7 | 103 | 94 | 100 | 105

Source: PubChem BioAssay (several laboratories)
